What was measured:
[1] = target: T1, Type-1 angiotensin II receptor B (Rattus norvegicus, UniProt P29089); test: Inhibition of [125I]angiotensin-II binding to the angiotensin II receptor type 1 in rat uterine membranes; assay type: cell membranes, Membrane
T1 sequence (P29089 whole entry): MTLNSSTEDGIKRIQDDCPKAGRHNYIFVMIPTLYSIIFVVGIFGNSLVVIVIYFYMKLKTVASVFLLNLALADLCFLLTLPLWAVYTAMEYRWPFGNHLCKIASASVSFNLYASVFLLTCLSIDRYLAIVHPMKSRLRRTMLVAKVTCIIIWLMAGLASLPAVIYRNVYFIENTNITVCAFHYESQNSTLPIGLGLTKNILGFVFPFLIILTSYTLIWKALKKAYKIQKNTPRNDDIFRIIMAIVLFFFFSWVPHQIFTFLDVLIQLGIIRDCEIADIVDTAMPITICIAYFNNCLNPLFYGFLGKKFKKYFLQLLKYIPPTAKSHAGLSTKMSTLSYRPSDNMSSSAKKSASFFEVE

[2] = target: Angiotensin II receptor (Oryctolagus cuniculus); test: Antagonism of angiotensin-II mediated contraction of rabbit aortic rings expressed as pA2 (in vitro)
Rattus norvegicus = test: In vivo inhibition of pressor response to AII in rats following intragastric administration; assay type: functional; conditions: po, read-out: ID50 (the source's name)
Outline: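 Male Sprague-Dawley rats anesthetized with methohexital 30 mg/kg ip. Femoral artery and vein catheterized, restrained, and allowed 3 h recovery. Arterial pressure recorded continuously, 1 h baseline, then AII infused at 50 ng/kg/min iv. Compound given intragastrically at 1-10 mg/kg. Change in mean arterial pressure compared at time points before and after dosing.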

Q: Which IC50 [1] does the source give for `CCCCc1nn(CC2CC2)c(=O)n1Cc1ccc(-c2ccccc2-c2nn[nH]n2)cc1` here?
A: 15 nM

Q: How did the pA2 [2] turn out when `CCCCc1nn(CC(=O)OCC)c(=O)n1Cc1ccc(-c2ccccc2-c2nn[nH]n2)cc1` was run?
A: 7.8

Q: And the IC50 [1]?
A: 9 nM

Q: Which results are given for `CCCCc1nn(CCc2ccccc2)c(=O)n1Cc1ccc(-c2ccccc2-c2nn[nH]n2)cc1`?
A: pA2 [2]: 9.8; IC50 [1]: 3.1 nM

Q: How did the pA2 [2] turn out when `CCCCc1nn(CC(OCc2ccccc2)c2ccccc2)c(=O)n1Cc1ccc(-c2ccccc2-c2nn[nH]n2)cc1` (stereo not given) was run?
A: 7.7

Q: What about the IC50 [1] of the same molecule?
A: 280 nM

Q: What does the source list for `CCCCc1nn(CC(OCC(=O)OCC)c2ccccc2)c(=O)n1Cc1ccc(-c2ccccc2-c2nn[nH]n2)cc1` (stereo not given)?
A: pA2 [2]: 8.3; IC50 [1]: 180 nM

Q: With `CCCCc1nn(CCC2CCCCC2)c(=O)n1Cc1ccc(-c2ccccc2-c2nn[nH]n2)cc1` as the molecule, how does the pA2 [2] read?
A: 7.9

Q: What about the IC50 [1] of the same molecule?
A: 18 nM

Q: For `CCCCc1nn(CC(=O)C23C[C@H]4C[C@@H](C2)C[C@@H](C3)C4)c(=O)n1Cc1ccc(-c2ccccc2-c2nn[nH]n2)cc1`, which pA2 [2] is on record?
A: 8.1

Q: And the IC50 [1]?
A: 25 nM

Q: For `CCCCc1nn(CC(OCCC)c2ccccc2)c(=O)n1Cc1ccc(-c2ccccc2-c2nn[nH]n2)cc1` (stereo not given), which pA2 [2] is on record?
A: 8.1

Q: What about the IC50 [1] of the same molecule?
A: 45 nM

Q: `CCCCc1nn(C(C)(C)C(=O)c2ccccc2)c(=O)n1Cc1ccc(-c2ccccc2-c2nn[nH]n2)cc1` was tested. Which pA2 [2] did it give?
A: 7.7

Q: And the IC50 [1]?
A: 43 nM

Q: Which pA2 [2] does the source give for `CCCCCCCCn1nc(CCCC)n(Cc2ccc(-c3ccccc3-c3nn[nH]n3)cc2)c1=O` here?
A: 8.5

Q: What about the IC50 [1] of the same molecule?
A: 170 nM

Q: `CCCCc1nn(CC(OCC(=O)O)c2ccccc2)c(=O)n1Cc1ccc(-c2ccccc2-c2nn[nH]n2)cc1` (stereo not given) was tested. Which IC50 [1] did it give?
A: 30 nM

Q: `CCCCc1nn(CCCCC(=O)OC)c(=O)n1Cc1ccc(-c2ccccc2-c2nn[nH]n2)cc1` was tested. Which IC50 [1] did it give?
A: 4.4 nM

Q: Which pA2 [2] does the source give for `CCCCc1nn(C(C)CC)c(=O)n1Cc1ccc(-c2ccccc2-c2nn[nH]n2)cc1` (stereo not given) here?
A: 8.7

Q: What about the IC50 [1] of the same molecule?
A: 10 nM

Q: With `CCCCCCn1nc(CCCC)n(Cc2ccc(-c3ccccc3-c3nn[nH]n3)cc2)c1=O` as the molecule, how does the pA2 [2] read?
A: 8.9

Q: And the IC50 [1]?
A: 8.7 nM

Q: For `CCCCc1nn(CCCCCC(=O)O)c(=O)n1Cc1ccc(-c2ccccc2-c2nn[nH]n2)cc1`, which pA2 [2] is on record?
A: 8.7

Q: What about the IC50 [1] of the same molecule?
A: 17 nM

Q: Which IC50 [1] does the source give for `CCCCc1nn(CC(OCC)c2ccccc2)c(=O)n1Cc1ccc(-c2ccccc2-c2nn[nH]n2)cc1` (stereo not given) here?
A: 15 nM

Q: For `CCCCc1nn(CCCCC(=O)O)c(=O)n1Cc1ccc(-c2ccccc2-c2nn[nH]n2)cc1`, which pA2 [2] is on record?
A: 8

Q: And the IC50 [1]?
A: 12 nM

Q: For `CCCCc1nn(CCC)c(=O)n1Cc1ccc(-c2ccccc2-c2nn[nH]n2)cc1`, which pA2 [2] is on record?
A: 8.2

Q: And the IC50 [1]?
A: 15 nM

Q: `CCCCc1nn(CCCc2ccccc2)c(=O)n1Cc1ccc(-c2ccccc2-c2nn[nH]n2)cc1` was tested. Which pA2 [2] did it give?
A: 8

Q: And the IC50 [1]?
A: 18 nM

Q: For `CCCCc1nn(CCCC)c(=O)n1Cc1ccc(-c2ccccc2C(=O)O)cc1`, which pA2 [2] is on record?
A: 7

Q: And the IC50 [1]?
A: 101 nM

Q: Which pA2 [2] does the source give for `CCCCc1nn(CCC(C)CC(C)(C)C)c(=O)n1Cc1ccc(-c2ccccc2-c2nn[nH]n2)cc1` (stereo not given) here?
A: 7.9

Q: What about the IC50 [1] of the same molecule?
A: 35 nM

Q: What does the source list for `CCCCc1nn(CC(=O)O)c(=O)n1Cc1ccc(-c2ccccc2-c2nn[nH]n2)cc1`?
A: pA2 [2]: 7.8; IC50 [1]: 91 nM

Q: `CCCCc1nn(CC(=O)c2ccccc2)c(=O)n1Cc1ccc(-c2ccccc2-c2nn[nH]n2)cc1` was tested. Which IC50 [1] did it give?
A: 7.9 nM

Q: What does the source list for `CCCCc1nn(CC(O)c2ccccc2)c(=O)n1Cc1ccc(-c2ccccc2-c2nn[nH]n2)cc1` (stereo not given)?
A: pA2 [2]: 8.3; IC50 [1]: 3.6 nM

Q: Which pA2 [2] does the source give for `CCCCCn1nc(CCCC)n(Cc2ccc(-c3ccccc3-c3nn[nH]n3)cc2)c1=O` here?
A: 9

Q: And the IC50 [1]?
A: 5.6 nM

Q: With `CCCCc1nn(Cc2ccccc2)c(=O)n1Cc1ccc(-c2ccccc2-c2nn[nH]n2)cc1` as the molecule, how does the pA2 [2] read?
A: 8.1

Q: And the IC50 [1]?
A: 16 nM

Q: For `CCCCc1nn(CCCC)c(=O)n1Cc1ccc(-c2ccccc2-c2nnn[nH]2)cc1`, which IC50 [1] is on record?
A: 5.1 nM

Q: What about the ED50 (Rattus norvegicus) of the same molecule?
A: 2.1 mg/kg

Q: Which pA2 [2] does the source give for `CCCCc1nn(CC(=O)OC(C)(C)C)c(=O)n1Cc1ccc(-c2ccccc2-c2nn[nH]n2)cc1` here?
A: 7.1

Q: What about the IC50 [1] of the same molecule?
A: 16 nM

Q: Which results are given for `CCCCc1nn(C(CC(=O)OCC)C(=O)c2ccccc2)c(=O)n1Cc1ccc(-c2ccccc2-c2nn[nH]n2)cc1` (stereo not given)?
A: pA2 [2]: 7.8; IC50 [1]: 36 nM

Q: What does the source list for `CCCCc1nn(CC(O)c2cc(OC)ccc2OC)c(=O)n1Cc1ccc(-c2ccccc2-c2nn[nH]n2)cc1` (stereo not given)?
A: pA2 [2]: 8.1; IC50 [1]: 22 nM

Q: `CCCCc1nn(C/C=C/c2ccccc2)c(=O)n1Cc1ccc(-c2ccccc2-c2nn[nH]n2)cc1` was tested. Which IC50 [1] did it give?
A: 290 nM

Q: `CCCCc1nn(CCCCCC(=O)OCC)c(=O)n1Cc1ccc(-c2ccccc2-c2nn[nH]n2)cc1` was tested. Which pA2 [2] did it give?
A: 7.6

Q: What about the IC50 [1] of the same molecule?
A: 9.8 nM

Q: What does the source list for `CCCCc1nnc(O)n1Cc1ccc(-c2ccccc2C(=O)O)cc1`?
A: pA2 [2]: 5.5; IC50 [1]: 1500 nM

Q: How did the IC50 [1] turn out when `CCCCc1nn(C(C)C)c(=O)n1Cc1ccc(-c2ccccc2-c2nnn[nH]2)cc1` was run?
A: 20 nM

Q: With `CCCCc1nnc(O)n1Cc1ccc(-c2ccccc2-c2nn[nH]n2)cc1` as the molecule, how does the pA2 [2] read?
A: 7.1

Q: What about the IC50 [1] of the same molecule?
A: 42 nM

Q: Which pA2 [2] does the source give for `CCCCc1nn(CC(OC)c2ccccc2)c(=O)n1Cc1ccc(-c2ccccc2-c2nn[nH]n2)cc1` (stereo not given) here?
A: 7.8

Q: What about the IC50 [1] of the same molecule?
A: 12 nM

Q: Which pA2 [2] does the source give for `CCCCc1nn(CC(=O)c2cc(OC)ccc2OC)c(=O)n1Cc1ccc(-c2ccccc2-c2nn[nH]n2)cc1` here?
A: 8

Q: And the IC50 [1]?
A: 21 nM

Q: With `CCCCc1nn(Cc2ccc3ccccc3c2)c(=O)n1Cc1ccc(-c2ccccc2-c2nn[nH]n2)cc1` as the molecule, how does the pA2 [2] read?
A: 6.5

Q: What about the IC50 [1] of the same molecule?
A: 280 nM

Q: `CCCCc1nn(C(Cc2ccccc2)C(=O)c2ccccc2)c(=O)n1Cc1ccc(-c2ccccc2-c2nn[nH]n2)cc1` (stereo not given) was tested. Which IC50 [1] did it give?
A: 5800 nM
